Experimental data from ChEMBL document CHEMBL4382268, “Glycyrrhetinic acid derivatives containing aminophosphonate ester species as multidrug resistance reversers that block the NF-κB pathway and cell proliferation” (Bioorg Med Chem Lett, 2018).

How the values were obtained:
[1] = test system: L02; test: Antiproliferative activity against human HL-7702 cells after 48 hrs by MTT assay; assay type: functional, cell-based; conditions: L02, 48 h
In short: (§1)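 MTT read-out of antiproliferative activity across cancer lines HepG-2, NCI-H460, MGC-803, A549 and MG-63 and normal liver line HL-7702. IC50 given as mean ± S.D. of three separate experiments, each run in triplicate.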

[2] = test system: HepG2; test: Antiproliferative activity against human HepG2 cells after 48 hrs by MTT assay; assay type: functional, cell-based; conditions: HepG2, 48 h; in short: as §1
[3] = Inhibition of TNF-alpha induced NF-kappaB activation in human A549 cells after 7 hrs by Bright-Glo luciferase reporter gene assay; assay type: cell-based
In short: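 A549 cells transiently cotransfected with an NF-κB-Luc reporter and stimulated with TNF-α. Luciferase read-out of inhibition gives IC50, the mean of at least three independent experiments each with triplicates.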

[4] = test system: MG-63; test: Antiproliferative activity against human MG63 cells after 48 hrs by MTT assay; assay type: functional, cell-based; conditions: MG-63, 48 h; in short: as §1
[5] = test system: A549; test: Antiproliferative activity against human A549 cells after 48 hrs by MTT assay; assay type: functional, cell-based; conditions: A549, 48 h; in short: as §1
[6] = test system: NCI-H460; test: Antiproliferative activity against human NCI-H460 cells after 48 hrs by MTT assay; assay type: functional, cell-based; conditions: NCI-H460, 48 h; in short: as §1
[7] = test system: MGC-803; test: Antiproliferative activity against human MGC803 cells after 48 hrs by MTT assay; assay type: functional, cell-based; conditions: MGC-803, 48 h; in short: as §1
[8] = Homo sapiens, A549, 7 h, read-out: IC50

SMILES	IC50 [2] [µM]	IC50 [3, 8] [µM]	IC50 [5] [µM]	IC50 [6] [µM]	IC50 [7] [µM]	IC50 ([3]; a549)	IC50 [1] [µM]	IC50 [4] [µM]
CCOP(=O)(OCC)C(Nc1ccc(CC(=O)NCCCNC(=O)[C@@]2(C)CC[C@]3(C)CC[C@]4(C)C(=CC(=O)[C@@H]5[C@@]6(C)CC[C@H](O)C(C)(C)[C@@H]6CC[C@]54C)[C@@H]3C2)cc1)c1cccc(Br)c1 (stereo partly drawn)	> 50	–	> 50	> 50	> 50	Not Active	> 50	> 50
CCOP(=O)(OCC)C(Nc1ccc(CC(=O)NCCCNC(=O)[C@@]2(C)CC[C@]3(C)CC[C@]4(C)C(=CC(=O)[C@@H]5[C@@]6(C)CC[C@H](O)C(C)(C)[C@@H]6CC[C@]54C)[C@@H]3C2)cc1)c1cccc(OC)c1 (stereo partly drawn)	> 50	–	> 50	> 50	45.2	Not Active	> 50	46.6
CCOP(=O)(OCC)C(Nc1ccc(CC(=O)NCCCNC(=O)[C@@]2(C)CC[C@]3(C)CC[C@]4(C)C(=CC(=O)[C@@H]5[C@@]6(C)CC[C@H](OC(C)=O)C(C)(C)[C@@H]6CC[C@]54C)[C@@H]3C2)cc1)c1ccc(OC)cc1 (stereo partly drawn)	19.3	5.03	19.3	18.8	18.2	–	> 50	19.1
CC[C@@]1(O)C(=O)OCc2c1cc1n(c2=O)Cc2cc3cc(O)ccc3nc2-1 [HYDROXYCAMPTOTHECIN]	–	–	9.13	10.1	9.71	–	10.2	10.7

More lines, main results first:

IC50 [2] [µM]	IC50 [3, 8] [µM]	IC50 [5] [µM]	IC50 [6] [µM]	IC50 [7] [µM]	IC50 ([3]; a549)	SMILES	IC50 [1] [µM]	IC50 [4] [µM]
35.6	> 30	31.9	20.3	35.7	–	CCOP(=O)(OCC)C(Nc1ccc(CC(=O)NCCCNC(=O)[C@@]2(C)CC[C@]3(C)CC[C@]4(C)C(=CC(=O)[C@@H]5[C@@]6(C)CC[C@H](O)C(C)(C)[C@@H]6CC[C@]54C)[C@@H]3C2)cc1)c1ccc(Br)cc1 (stereo partly drawn)	> 50	25.1
> 50	> 30	> 50	> 50	> 50	–	CCOP(=O)(OCC)C(Nc1ccc(CC(=O)NCCCCNC(=O)[C@@]2(C)CC[C@]3(C)CC[C@]4(C)C(=CC(=O)[C@@H]5[C@@]6(C)CC[C@H](O)C(C)(C)[C@@H]6CC[C@]54C)[C@@H]3C2)cc1)c1cccc(Br)c1 (stereo partly drawn)	> 50	> 50
46.4	29.4	48.3	39.2	> 50	–	CCOP(=O)(OCC)C(Nc1ccc(CC(=O)NCCCCNC(=O)[C@@]2(C)CC[C@]3(C)CC[C@]4(C)C(=CC(=O)[C@@H]5[C@@]6(C)CC[C@H](O)C(C)(C)[C@@H]6CC[C@]54C)[C@@H]3C2)cc1)c1cccc(OC)c1 (stereo partly drawn)	> 50	45.6
26.3	13.2	23.1	13.2	15.2	–	CCOP(=O)(OCC)C(Nc1ccc(CC(=O)NCCCCNC(=O)[C@@]2(C)CC[C@]3(C)CC[C@]4(C)C(=CC(=O)[C@@H]5[C@@]6(C)CC[C@H](OC(C)=O)C(C)(C)[C@@H]6CC[C@]54C)[C@@H]3C2)cc1)c1ccccc1 (stereo partly drawn)	> 50	20.2
23.6	28.4	20.5	17.1	29.9	–	CCOP(=O)(OCC)C(Nc1ccc(CC(=O)NCCCNC(=O)[C@@]2(C)CC[C@]3(C)CC[C@]4(C)C(=CC(=O)[C@@H]5[C@@]6(C)CC[C@H](OC(C)=O)C(C)(C)[C@@H]6CC[C@]54C)[C@@H]3C2)cc1)c1ccc(Br)cc1 (stereo partly drawn)	> 50	21.3
37.1	25.1	33.2	30.5	36.3	–	CCOP(=O)(OCC)C(Nc1ccc(CC(=O)NCCCCNC(=O)[C@@]2(C)CC[C@]3(C)CC[C@]4(C)C(=CC(=O)[C@@H]5[C@@]6(C)CC[C@H](O)C(C)(C)[C@@H]6CC[C@]54C)[C@@H]3C2)cc1)c1ccccc1 (stereo partly drawn)	> 50	27.8
